Compounds with a hit are over-represented: about 4.9% of the library has one in this group of screens.
STAT1 activator: STAT1 signaling activation | 2.6% of 200,000 active | NIH 3T3 STAT1-luciferase reporter, IFN-gamma, luminescence; 100% = IFN-gamma alone, no compound | activation (% of control), % at 5.5 µM;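 active = activation above the screen-wide mean activation plus 3 SD, cut at about 130% in these data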;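 also: raw ratio to IFN-gamma control signal so 100% means no change and 0% no light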
STAT3 act: activators of IL-6 induced STAT3 signaling; U3A cells, IL-6 STAT3-luciferase reporter, luminescence; 100% = signal with IL-6 EC80 alone; activation (% of control), % at 5.6 µM; 0.91% of 190,000 active; AID 871;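 active = activation above the screen-wide mean of compound activation plus 3 SD, cut at about 130% in these data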;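 also: 0% = background luminescence of wells with medium and substrate only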
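Test system: Human STAT1-deficient U3A cells with stable STAT3-luciferase reporter | Also added: Interleukin-6, 33 ng/mL | Timing: Compound pre-incubation 1 h before IL-6, then 6 h stimulation at 37 °C | Technique: Luciferase reporter luminescence | Read-out: Percent of IL-6-only median luminescence | Benchmarks: IL-6-only wells as 100% reference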
NF-kB expr up: NF-kB expression increase, human neuronal cells; AID 1239; fold change at 12.5 µM; NF-kB reporter expression; stronger effect = higher value; 1.6% of 190,000 active; in the data active = fold change above about 3.3
STAT3 blocker: STAT3 signaling inhibition. inhibition, % at 5.5 µM. AID 862. U3A cells, IL-6 STAT3-luciferase reporter, luminescence; host cell line lacks STAT1. 0.89% of 190,000 active;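 active = inhibition above the mean inhibition across all screened compounds plus 3 SD, cut at about 44% in these data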;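 also: 0% = DMSO only wells and 100% = 100 µM nifuroxazide control wells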
STAT1 inh: inhibitors of IFN-gamma induced STAT1 signaling; NIH 3T3 STAT1-luciferase reporter, luminescence; inhibition, % at 5.5 µM; 0.35% of 200,000 active;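 active = inhibition above a set limit, the mean inhibition across all tested compounds plus 3 SD, cut at about 34% in these data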;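 also: 0% = IFN-gamma with DMSO and 100% = IFN-gamma with 300 µM nifuroxazide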
APP 5'UTR act: APP 5'UTR luciferase reporter activation; SH-SY5Y APP 5'UTR luciferase reporter, luminescence; zero percent = DMSO vehicle wells; activation, % at 2 µM; 1% of 190,000 active;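 active = activation above a set limit, based on mean plus 3 SD of controls, cut at about 140% in these data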
STAT1 activ conf: STAT1 activation, confirmation assay; shares compounds with STAT1 activator; 97% of 1,200 active; activation (% of control), % at 5.7 µM; NIH 3T3 STAT1-luciferase reporter, IFN-gamma potentiation, luminescence; 100% = IFN-gamma EC80 alone, no compound;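 active = activation above a set limit carried over from the earlier primary STAT1 screen, cut at about 140% in these data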;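 also: simple ratio to median IFN-gamma plus DMSO wells so 0% means no light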
NFkB act STAT1ct: activates NF-kappaB, counter-screen to STAT1 activators; 43% of 1,200 active; HEK293T NF-kB luciferase reporter, TNF-alpha stimulated, luminescence; 100% = TNF-alpha with vehicle only; activation (% of control), % at 5.7 µM; AID 1306; shares compounds with STAT1 activator;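 active = activation above the mean of solvent-only control wells plus 3 SD, set per campaign, cut at about 130% in these data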;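 also: TNF-alpha given at a submaximal dose yielding about 80% of full reporter signal; values are well signal over median control so 100% means no change and 0% no light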
STAT3 act 2: activates human STAT3, counter-screen to STAT1 activators | U3A cells STAT3-luciferase reporter, IL-6, luminescence; cells lack STAT1; 100 = IL-6 alone, no compound effect | activation (% of control), % at 5.7 µM | AID 1316 | shares compounds with STAT1 activator | 46% of 1,200 active;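 active = activation above the solvent-only control well mean plus 3 SD, set per plate batch, cut at about 110% in these data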;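 also: 0% = no luminescence and 100% = median IL-6 plus DMSO wells; higher means more STAT3 reporter activation so hits are non-selective activators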
Numbers without * were called inactive; . = no result shown.

SMILES	STAT1 activator	STAT3 act	NF-kB expr up	STAT3 blocker	STAT1 inh	APP 5'UTR act	STAT1 activ conf	NFkB act STAT1ct	STAT3 act 2
O=c1/c(=C/c2ccc([N+](=O)[O-])cc2)sc2n1CCCN=2	157*	96	1.8	9	-62	21	183*	135*	97
Cc1cccc(/C(N)=N/OC(=O)c2ccc(Cl)cc2Cl)c1	161*	100	2.2	-3	-69	139*	222*	126	114*
COc1cc(SC)ccc1C(=O)NCCc1ccccc1	161*	111	3.5*	-10	-68	85	169*	123	144*
CCOC(=O)c1cnn(-c2ccccc2)c1-n1cccc1C(=O)C(=O)Nc1ccccc1C(F)(F)F	105	108	0.75	-3	-5	12	.	.	.
N#Cc1cnc(NOCc2ccc(Cl)cc2)nc1	107	103	1.2	-2	-9	3	.	.	.
O=C(NCCc1ccccc1)c1ccc(NCC2CCCO2)c([N+](=O)[O-])c1 (configuration not stated)	122	113	2.2	-8	-27	17	.	.	.
Cc1ccc(OCC(=O)Nc2ccc3c4c(cccc24)CC3)c(C)c1	99	93	1.1	11	1	-2	.	.	.
Cc1cc(C)nc(NC(=O)Nc2ccc3c(c2)OCO3)c1	156*	86	3	19	-62	228*	204*	128	99
O=C(Cc1nc2ccccc2[nH]c1=O)c1ccccc1	175*	129	0.97	-25	-84	160*	196*	123	155*
CCOc1cc(/C=C(\C#N)C(=O)NCc2cccnc2)ccc1O	95	100	1.1	7	4	-15	.	.	.
CC(=O)Nc1nc2ccc(-c3nc4ccccc4o3)cc2s1	167*	93	5.5*	12	-73	41	200*	135*	115*
CCn1c(C)nc2cc(C(=O)NNC(=S)Nc3ccccc3)ccc21	160*	97	1.9	10	-67	185*	228*	141*	118*
COc1cc(SC)ccc1C(=O)Nc1ccc2c(c1)OCO2	153*	93	7.6*	9	-57	170*	250*	136*	106
O=c1c2c(nc3cc(-c4ccc(Br)cc4)[nH]n13)CCCC2	205*	94	3.3	12	-112	174*	281*	151*	106
NC(=O)c1ccsc1NC(=O)c1coc2ccccc2c1=O	166*	91	2.2	19	-71	167*	217*	130	113*
COc1ccc(CCC(=O)N/N=C\c2cccs2)cc1	105	87	1.1	20	-8	14	.	.	.
O=C(Nc1nc(-c2nc3ccccc3s2)cs1)C1CC1	162*	95	5.7*	6	-65	238*	227*	128	117*
Cc1cc(C(=O)CSc2ncccn2)c(C)n1-c1cccc(F)c1	172*	113	3.3	-14	-81	162*	191*	126	111*
Cc1ccc(NC(=S)Nc2cccnc2)c(S(=O)(=O)N2CCCCC2)c1	94	96	0.89	12	7	-10	.	.	.
O=C(NCCC(=O)N1CCN(c2ncccn2)CC1)c1ccccc1Cl	104	110	1.1	-14	-5	.	.	.	.
CN(/N=C/c1ccc2c(c1)OCO2)c1ccccc1	155*	101	2.2	2	-61	93	180*	139*	108
Fc1ccc(NC(=S)Nc2ccccc2N2CCOCC2)cc1Cl	90	100	1.1	7	10	17	.	.	.
OCc1cn(-c2ccccc2)nc1-c1cc2ccccc2o1	167*	95	9.7*	10	-73	86	213*	139*	107
CCCc1ccc(-c2cc(NC(=O)CSc3nnc(N)s3)n(-c3ccccc3)n2)cc1	159*	109	4.4*	-16	-65	97	189*	134*	111*
O/N=C/c1ccc(OCc2ccccc2F)c(Cl)c1	156*	91	1.2	12	-61	135	202*	130	127*
SMILES	STAT1 activator	STAT3 act	NF-kB expr up	STAT3 blocker	STAT1 inh	APP 5'UTR act	STAT1 activ conf	NFkB act STAT1ct	STAT3 act 2
COc1cccc(C(=O)Nc2ccccc2)c1	117	83	2	23	-18	45	.	.	.
CCOc1cnn(Cc2ccccc2)c(=O)c1SCc1ccccc1	98	103	1	-4	2	6	.	.	.
CC(C)COc1ccc(-c2cc(C(=O)NN)[nH]n2)cc1	153*	71	1.7	36	-59	33	128	112	107
CC(C)CCNC(=O)c1ccc(Cl)c(NC(=O)Cc2ccccc2)c1	100	101	1.2	2	0	13	.	.	.
CCOC(=O)CNc1c(-c2ccccc2)nc2ccc(Cl)cn12	113	95	2.1	10	-14	20	.	.	.
COc1cccc(N/C=C/C(=O)c2ccc(Cl)cc2)c1	180*	86	6.4*	19	-91	198*	239*	115	96
N#Cc1cccc(NCC(=O)Nc2ccc3c(c2)OCCO3)c1	167*	82	6.8*	28	-73	190*	180*	125	115*
CC(C)(C)NC(=O)NC(=O)COc1ccc(Br)cc1Br	196*	104	5.1*	-7	-106	151*	243*	130	114*
c1ccc(-c2csc(Nc3ncccn3)n2)cc1	157*	99	2.8	3	-64	163*	240*	113	95
O=S(=O)(/N=C(/Nc1ccc(F)cc1F)c1ccccc1)c1ccccc1	102	105	0.8	-9	-2	-8	.	.	.
COCC1CCCN(Cc2cn(-c3ccccc3)nc2-c2ccc3c(c2)OCO3)C1 (configuration not stated)	100	104	1.1	2	-2	6	.	.	.
CCOC(=O)CC(=O)Nc1nnc(C(C)C)s1	152*	98	1.2	6	-58	-4	112	103	102
O=C(CCc1ccc(Oc2cc([N+](=O)[O-])cc([N+](=O)[O-])c2)cc1)N1CCCCCC1	81	103	1.3	-6	20	-4	.	.	.

Compound activity (PubChem BioAssay)
